Test results: ChEMBL document CHEMBL4513216, “Probing the Open Global Health Chemical Diversity Library for Multistage-Active Starting Points for Next-Generation Antimalarials” (ACS Infect Dis, 2020)

Assay: Toxicity liver stage against HepG2, at 10uM
Format: cell-based
Set-up: test concentration 10 uM, cell line HepG2-A16-CD81EGFP
Details: human, HepG2-A16-CD81EGFP cells; read-out: INHIBITION
How it was run: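 Uninfected HepG2-A16-CD81EGFP cells, 3 × 10^3 per well, 1536-well, plated on prespotted compound at 10 μM final, parasite-free screening media added to match infected plates; puromycin 10 μM positive, DMSO 0.5% negative; run in parallel with 48 h PbLuc assay at 37 °C, 5% CO2; viability by CellTiter-Glo luminescence, normalized to controls.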

Row | SMILES | cytotoxicity at 10 µM [%]
1 | CCc1ncc(C(=O)N2CCN(c3nc(C)cc(OC)n3)CC2)s1 | 1.1
2 | Cc1cnc(N)c(C(=O)C2CCN(C(=O)c3cnc(C)cn3)CC2)c1 | -19.7
3 | Cc1cccc(NC(=O)Nc2c[nH]c(=O)[nH]c2=O)c1C | 8.2
4 | c1ccc(Cn2cccn2)c(CNCC2CNc3ccnn3C2)c1 (stereo not given) | -10.7
5 | O=C(Nc1cnc(N2CCOCC2)nc1)c1ccc(C(F)(F)F)cc1 | 9.94
6 | CCS(=O)(=O)CCN(C)C(=O)NC(C)c1ccc(C)s1 (stereo not given) | -9.02
7 | Cc1ccc(CNC(=O)c2ccc(=O)n(C)n2)c(OCC2CC2)c1 | -5.92
8 | Cc1noc(C)c1CN1CCO[C@H]2CN(Cc3ccc(F)cc3)C[C@H]21 | 1.96
9 | c1cc(CN2CCO[C@H]3[C@H](OCCN4CCCC4)CC[C@@H]32)ccn1 | -1.95
10 | Cn1nc(C(=O)NCc2cccnc2)c2c1CCS(=O)(=O)C2 | 6.09
11 | CC(C)c1nnc(NCCS(C)(=O)=O)s1 | -1
12 | Cc1cc(CN(C)C(=O)NC2CCC(O)CC2)no1 (stereo not given) | -0.252
13 | Cc1nccn1-c1ccc(=O)n(CCNC(=O)Cc2ccccc2)n1 | -4.17
14 | COc1cnc(N2C[C@H](CO)C[C@H](CN3CCOCC3)C2)nc1 | -8.11
15 | CCOc1cc(C(=O)O)cc(-c2ccccc2)c1OC | -9.88
16 | CCc1cc(C)nc(N2CCN(C(C)c3nc(C)no3)CC2)n1 (stereo not given) | -2.64
17 | CC(OCc1ccccc1)C(=O)NC1CCN(CC(N)=O)CC1 (stereo not given) | -3.45
18 | CCC1(C(=O)O)CCCN(CCOCc2ccccc2)C1 (stereo not given) | 7.33
19 | CN(C)CCCNC(=O)c1ccccc1NC(=O)c1cc(Cl)ccc1Cl | -17
20 | CCCc1nc(C)c(C(=O)NS(=O)(=O)c2cccnc2)s1 | -5.8
21 | Cc1ncc2c(n1)CN(CCCOc1ccc(C#N)cc1)CC2 | -3.9
22 | O=C(NC1CCC1)c1cccc(S(=O)(=O)NCc2nc(C3CC3)no2)c1 | -0.0264
23 | O=C(CS(=O)(=O)Cc1cc(Cl)c2c(c1)OCO2)N1CCCC1 | -8.91
24 | CCCNC(=O)c1nc2c(o1)CN(C(C)=O)C2 | -70.6
25 | CC(C)OCCN1CCN(C(C)c2nc(C3CC3)no2)CC1 (stereo not given) | 2.07
26 | Cc1ocnc1C(=O)N(Cc1cccnc1)C[C@@H]1CCC(=O)N1 | 8.83
27 | OC[C@@H]1[C@H]2CN(c3ccccn3)CCN2C[C@H]1c1ccccc1 | -8.43

Row | SMILES | cytotoxicity at 10 µM [%]
28 | CN(CC(=O)NCc1cccnc1N1CCCCC1)C(=O)c1cccs1 | -14.8
29 | Cc1nc2cc(C(=O)N3C[C@@H](C(=O)O)[C@H](C4CC4)C3)ccc2[nH]1 | -12.1
30 | O=C(c1ccc(Cl)cc1)N1CCCn2nnc(Cn3cccn3)c2C1 | -10.3
31 | O=C(c1ccc2[nH]cnc2c1)N1CCCC1Cn1cccn1 (stereo not given) | -10
32 | CC(O)CN(C(=O)NC1CC1)C(C)C (stereo not given) | 13.1
33 | COc1ccc(CNC(C)c2cnn(C)c2)cc1OC1CCCC1 (stereo not given) | -0.734
34 | O=C(C1CC(F)(F)C1)N1C[C@@H]2CN(CC3CCCC3)CCO[C@@H]2C1 | -8.02
35 | COCC1(CNc2cc(C(C)C)nc(N)n2)CC1 | 29.4
36 | Cc1cnc(C(=O)N2C[C@@H]3CC[C@H]2CN(Cc2cscn2)C3)[nH]1 | 4.16
37 | CCN1CC(C(=O)N2CCN(CCn3cccc3)CC2)CCC1=O (stereo not given) | 1.87
38 | COc1ccc(Cc2ncc3c(n2)CN(C(=O)C2COCCO2)C3)cc1 (stereo not given) | -0.579
39 | CS(=O)(=O)CCC(=O)N1C[C@H]2CC[C@@H](C1)N(Cc1ccccc1)C2=O | -0.0119
40 | CN(C)C(=O)CC1CC2(CCNCC2)c2cc(F)ccc21 (stereo not given) | 6.54
41 | CC(C)CNC(=O)CNC(=O)NC(C)COc1ccccc1F (stereo not given) | -0.956
42 | O=C(CCc1cc(Cl)no1)N1CCCCC1CCn1ccnc1 (stereo not given) | -1.83
43 | Cc1cc(C)c(CNC(=O)NCc2ccc(F)c(C)c2)c(=O)[nH]1 | -12.8
44 | CN1Cc2c(C(=O)N3CCOCC3)ncn2-c2ccccc2S1(=O)=O | -1.58
45 | COCCn1cnc(-c2nc(C(=O)N3CCOCC3)c3ccccn23)c1 | -10.3
46 | OCc1ccc(-c2c(-c3ccccc3)ncn2CCN2CCOCC2)o1 | -18.9
47 | CCSCCC(C)NC(=O)Nc1cccn(C)c1=O (stereo not given) | -2.19
48 | Cc1nnc2n1CCN(CC(=O)Nc1cc(C(C)C)no1)C2 | -6.93
49 | COC(=O)N1CCC(Nc2cccc(F)c2C#N)CC1 | 18.1
50 | Cc1nc(C)n(CC2CCCN(CC(=O)Nc3c(C)n[nH]c3C)C2)n1 (stereo not given) | 0.813
51 | Cc1noc([C@@]23CCO[C@@H]2CCN(C(=O)C2CCOCC2)C3)n1 | 1.68
52 | Cc1nn(C)c(N2CCOCC2)c1CNCc1cccnc1 | 7.11
53 | CC(=O)Nn1c(C)cc(CN2CCC(C(=O)N3CCCC3)CC2)c1C | 1.57
54 | CNC(=O)c1nc(Cn2ncc3ccccc3c2=O)no1 | 6.6

Row | SMILES | cytotoxicity at 10 µM [%]
55 | O=C(NC1CCC(O)CC1)c1cnc2c(cnn2C2CCCC2)c1 (stereo not given) | -3.79
56 | O=C(c1cncc(N2CCC3(CCCNC3)C2)n1)N1CCCC1 (stereo not given) | -4.15
57 | O=C(c1cccs1)N1CCN(C(=O)c2ncoc2-c2ccco2)CC1 | 3.82
58 | CC(C)N1Cc2c(C(=O)N3CCOCC3)nn(C)c2C1 | 0.0756
59 | O=C(C1CCOCC1)N1CCC2(CCC(C(=O)N3CCCC3)O2)CC1 (stereo not given) | 6.41
60 | CN1CCC(CCNC(=O)N2CCN(Cc3ccon3)CC2)CC1 | -6.49
61 | Cc1ncncc1C(=O)N1C[C@@H]2CC[C@H]1CN(C(=O)c1ccncc1)C2 | -7.61
62 | Cc1noc(C)c1CN1C[C@H](OCC2CC2)[C@H]2COC[C@H]21 | -5.78
63 | CCc1cnccc1C(=O)NC1CCN(C(=O)OC)CC1 | 9.09
64 | CCCC(=O)Nc1cccc(C(=O)N(C)CCCC2CCCO2)c1 (stereo not given) | 1.03
65 | COc1ccc(OCC(=O)NS(=O)(=O)c2cc(F)ccc2F)cc1 | -19.5
66 | Cc1c(CN2CCC(C(=O)O)(n3ccnc3)CC2)oc2ccccc12 | -4.86
67 | CN(C)C(=O)Cn1c2c(ccc1=O)CC(NCc1ccoc1)CC2 (stereo not given) | 16.5
68 | CC(C)N(C)S(=O)(=O)N1CCN(Cc2ccco2)CC1 | -0.796
69 | Cn1cccc1C(=O)N1CCN2C[C@H](Oc3cccnc3)C[C@H]2C1 | 3.58
70 | COCC1CCCN(C(=O)c2ccc(NC(=O)CC(C)C)c(C)c2)C1 (stereo not given) | -5.76
71 | CC(C)c1nccc([C@H]2C[C@@H]3CCN(Cc4ccco4)C[C@H]3O2)n1 | -5.25
72 | O=C(CC(SC1CCCCC1)C(=O)O)c1ccc(Br)cc1 (stereo not given) | 3.43
73 | CC(Nc1ccc(N2C(=O)CCCC2=O)cc1)c1ccc(C#N)cc1 (stereo not given) | 8.71
74 | c1ccc(-c2ccc(C3CNCCO3)nc2)cc1 (stereo not given) | 2.36
75 | O=S(=O)(c1cc2ccccc2o1)N1CCCC1 | 20.2
76 | Cc1nc2n(n1)CC(NCCCc1nc(-c3cccs3)no1)CC2 (stereo not given) | -4.38
77 | Cc1nc(CCNC(=O)NC(C)Cn2cccn2)cs1 (stereo not given) | -1.85
78 | Cc1nc(Nc2ccccn2)cc(C2CCCN2Cc2ncc[nH]2)n1 (stereo not given) | -3.11
79 | CC(C)N1CCC(c2cccc(C(=O)N(C)C)n2)CC1 | 9.23
80 | Cc1nc(O)c2nnn(C[C@H]3CCCN3C(=O)c3cccs3)c2n1 | -25.6
